ChEMBL document CHEMBL3124843, “Synthesis, cytostatic, antimicrobial, and anti-HCV activity of 6-substituted 7-(het)aryl-7-deazapurine ribonucleosides” (J Med Chem, 2014)
Calls of active or inactive are those of the source. How the calls were made is not given here.

What was measured:
[1] = tested on: CCRF-CEM; test: Cytostatic activity against human CCRF-CEM cells after 72 hrs by MTT assay; assay type: functional, cell-based
Summary of the method: (§1)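 IC50 is the concentration that cuts cell growth by 50%, read by quantitative metabolic MTT staining after a 3-day treatment. The resistant sublines were made by raising the concentration of the cytotoxic drug step by step. CEM-DNR-bulk (daunorubicin-selected) stably overexpresses mrp-1. K562-TAX (paclitaxel-selected) expresses only mdr-1. HCT116p53−/− carries null p53 alleles. BJ and MRC-5 are nonmalignant fibroblasts.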

[2] = tested on: Escherichia coli; test: Antibacterial activity against Escherichia coli CCM 3954 after 24 hrs; assay type: functional, organism-based
[3] = tested on: Hepatitis C virus; test: Antiviral activity against Hepatitis C virus subtype 1b infected in human HuH7 cells; assay type: functional, organism-based, Hepacivirus hominis; conditions: genotype 1b, Huh-7
[4] = tested on: MRC5; test: Cytostatic activity against human MRC5 cells after 72 hrs by MTT assay; assay type: ADME, cell-based; conditions: MRC5, 72 h; summary of the method: as §1
[5] = tested on: Pichia kudriavzevii; test: Antifungal activity against Candida crusei after 48 hrs; assay type: functional, organism-based
[6] = Cytostatic activity against human CEM-DNR-bulk cells after 72 hrs by MTT assay; assay type: functional, cell-based; summary of the method: as §1
[7] = tested on: HCT-116; test: Cytostatic activity against p53-deficient human HCT116 cells after 72 hrs by MTT assay; assay type: functional, cell-based; conditions: HCT-116, 72 h; summary of the method: as §1
[8] = tested on: HCT-116; test: Cytostatic activity against human HCT116 cells after 72 hrs by MTT assay; assay type: functional, cell-based; conditions: HCT-116, 72 h; summary of the method: as §1
[9] = tested on: Enterococcus faecalis; test: Antibacterial activity against Enterococcus faecalis CCM 4224 after 24 hrs; assay type: functional, organism-based
[10] = tested on: Candida albicans; test: Antifungal activity against Candida albicans after 48 hrs; assay type: functional, organism-based
[11] = Cytotoxicity against human HuH7 cells infected with Hepatitis C virus subtype 1b; assay type: cell-based, Huh-7
[12] = Cytotoxicity against human HuH7 cells infected with Hepatitis C virus subtype 2a; assay type: cell-based, Huh-7
[13] = tested on: HepG2; test: Antiproliferative activity against human HepG2 cells after 72 hrs by XTT assay; assay type: functional, cell-based; conditions: HepG2, 72 h
[14] = tested on: A549; test: Cytostatic activity against human A549 cells after 72 hrs by MTT assay; assay type: functional, cell-based; conditions: A549, 72 h; summary of the method: as §1
[15] = tested on: BJ; test: Cytostatic activity against human BJ cells after 72 hrs by MTT assay; assay type: ADME, cell-based; summary of the method: as §1
[16] = Antiproliferative activity against human HeLaS3 cells after 72 hrs by XTT assay; assay type: functional, cell-based; conditions: HeLa S3, 72 h
Summary of the method: (§2)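 Antiproliferative test on HL-60 promyelocytic leukemia and HeLa S3 cervical carcinoma cells growing in liquid suspension.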

[17] = tested on: Pseudomonas aeruginosa; test: Antibacterial activity against Pseudomonas aeruginosa CCM 3955 after 24 hrs; assay type: functional, organism-based
[18] = tested on: Staphylococcus haemolyticus; test: Antibacterial activity against methicillin-resistant Staphylococcus haemolyticus A/16568 after 24 hrs; assay type: functional, organism-based
[19] = tested on: Pseudomonas aeruginosa; test: Antibacterial activity against multi-resistant Pseudomonas aeruginosa A/16575 after 24 hrs; assay type: functional, organism-based
[20] = tested on: HL-60; test: Antiproliferative activity against human HL60 cells after 72 hrs by XTT assay; assay type: functional, cell-based; conditions: HL-60, 72 h; summary of the method: as §2
[21] = tested on: Staphylococcus aureus; test: Antibacterial activity against methicillin-resistant Staphylococcus aureus MRSA 4591 after 24 hrs; assay type: functional, organism-based
[22] = tested on: K562; test: Cytostatic activity against human K562 cells after 72 hrs by MTT assay; assay type: functional, cell-based; conditions: K562, 72 h; summary of the method: as §1
[23] = tested on: Hepatitis C virus; test: Antiviral activity against Hepatitis C virus subtype 2a infected in human HuH7 cells; assay type: functional, organism-based, Hepacivirus hominis; conditions: genotype 2a, Huh-7
[24] = tested on: Candida tropicalis; test: Antifungal activity against Candida tropicalis after 48 hrs; assay type: functional, organism-based
[25] = tested on: Candida parapsilosis; test: Antifungal activity against Candida parapsilosis after 48 hrs; assay type: functional, organism-based
[26] = tested on: K562; test: Cytostatic activity against paclitaxel-resistant human K562 cells after 72 hrs by MTT assay; assay type: functional, cell-based; conditions: K562, 72 h; summary of the method: as §1
[27] = tested on: Escherichia coli; test: Antibacterial activity against multi-resistant Escherichia coli C/16702 after 24 hrs; assay type: functional, organism-based
[28] = tested on: Staphylococcus aureus; test: Antibacterial activity against Staphylococcus aureus CCM 3953 after 24 hrs; assay type: functional, organism-based

C#Cc1cn([C@@H]2O[C@H](CO)[C@@H](O)[C@H]2O)c2ncnc(SC)c12
IC50 [1]: > 20 µM | Activity [2]: inactive | EC50 [3]: 0.21 µM | IC50 [4]: > 100 µM | Activity [5]: inactive | IC50 [6]: 0.11 µM | IC50 [7]: 0.09 µM | IC50 [8]: 0.03 µM | Activity [9]: inactive | Activity [10]: inactive | CC50 [11]: > 44 µM | CC50 [12]: > 44 µM | IC50 [13]: > 15 µM | IC50 [14]: 0.14 µM | IC50 [15]: 68.6 µM | IC50 [16]: 0.11 µM | Activity [17]: inactive | Activity [18]: inactive | Activity [19]: inactive | IC50 [20]: 0.05 µM | Activity [21]: inactive | IC50 [22]: 0.03 µM | EC50 [23]: > 44 µM | Activity [24]: inactive | Activity [25]: inactive | IC50 [26]: 0.07 µM | Activity [27]: inactive | Activity [28]: inactive

Cc1ncnc2c1c(-c1ccccc1)cn2[C@@H]1O[C@H](CO)[C@@H](O)[C@H]1O
IC50 [1]: > 20 µM | Activity [2]: inactive | EC50 [3]: 34.8 µM | IC50 [4]: > 100 µM | Activity [5]: inactive | IC50 [6]: > 20 µM | IC50 [7]: 95.3 µM | IC50 [8]: > 100 µM | Activity [9]: inactive | Activity [10]: inactive | CC50 [11]: > 44 µM | CC50 [12]: > 44 µM | IC50 [13]: > 20 µM | IC50 [14]: > 20 µM | IC50 [15]: > 100 µM | IC50 [16]: > 20 µM | Activity [17]: inactive | Activity [18]: inactive | Activity [19]: inactive | IC50 [20]: > 20 µM | Activity [21]: inactive | IC50 [22]: > 20 µM | EC50 [23]: > 44 µM | Activity [24]: inactive | Activity [25]: inactive | IC50 [26]: > 20 µM | Activity [27]: inactive | Activity [28]: inactive

O=c1[nH]cnc2c1c(-c1cc3ccccc3o1)cn2[C@@H]1O[C@H](CO)[C@@H](O)[C@H]1O
IC50 [1]: > 20 µM | Activity [2]: inactive | EC50 [3]: 7.21 µM | IC50 [4]: > 100 µM | Activity [5]: inactive | IC50 [6]: > 20 µM | IC50 [7]: > 20 µM | IC50 [8]: > 20 µM | Activity [9]: inactive | Activity [10]: inactive | CC50 [11]: > 44 µM | CC50 [12]: > 44 µM | IC50 [13]: > 20 µM | IC50 [14]: > 20 µM | IC50 [15]: 62.7 µM | IC50 [16]: > 20 µM | Activity [17]: inactive | Activity [18]: inactive | Activity [19]: inactive | IC50 [20]: > 20 µM | Activity [21]: inactive | IC50 [22]: > 20 µM | EC50 [23]: 17.4 µM | Activity [24]: inactive | Activity [25]: inactive | IC50 [26]: > 20 µM | Activity [27]: inactive | Activity [28]: inactive

O=c1[nH]cnc2c1c(-c1cccs1)cn2[C@@H]1O[C@H](CO)[C@@H](O)[C@H]1O
IC50 [1]: > 20 µM | Activity [2]: inactive | EC50 [3]: > 44 µM | IC50 [4]: > 100 µM | Activity [5]: inactive | IC50 [6]: > 20 µM | IC50 [7]: > 20 µM | IC50 [8]: > 20 µM | Activity [9]: inactive | Activity [10]: inactive | CC50 [11]: > 44 µM | CC50 [12]: > 44 µM | IC50 [13]: > 20 µM | IC50 [14]: > 20 µM | IC50 [15]: > 100 µM | IC50 [16]: > 20 µM | Activity [17]: inactive | Activity [18]: inactive | Activity [19]: inactive | IC50 [20]: > 20 µM | Activity [21]: inactive | IC50 [22]: > 20 µM | EC50 [23]: > 44 µM | Activity [24]: inactive | Activity [25]: inactive | IC50 [26]: > 20 µM | Activity [27]: inactive | Activity [28]: inactive

C#Cc1cn([C@@H]2O[C@H](CO)[C@@H](O)[C@H]2O)c2nc(N)nc(OC)c12
IC50 [1]: > 100 µM | Activity [2]: inactive | EC50 [3]: > 44 µM | IC50 [4]: > 100 µM | Activity [5]: inactive | IC50 [6]: > 20 µM | IC50 [7]: > 20 µM | IC50 [8]: > 20 µM | Activity [9]: inactive | Activity [10]: inactive | CC50 [11]: > 44 µM | CC50 [12]: > 44 µM | IC50 [13]: > 20 µM | IC50 [14]: > 100 µM | IC50 [15]: > 100 µM | IC50 [16]: > 20 µM | Activity [17]: inactive | Activity [18]: inactive | Activity [19]: inactive | IC50 [20]: > 20 µM | Activity [21]: inactive | IC50 [22]: > 20 µM | EC50 [23]: > 44 µM | Activity [24]: inactive | Activity [25]: inactive | IC50 [26]: > 20 µM | Activity [27]: inactive | Activity [28]: inactive

Nc1nc2c(c(-c3ccco3)cn2[C@@H]2O[C@H](CO)[C@@H](O)[C@H]2O)c(=O)[nH]1
IC50 [1]: > 20 µM | Activity [2]: inactive | EC50 [3]: > 44 µM | IC50 [4]: > 100 µM | Activity [5]: inactive | IC50 [6]: > 20 µM | IC50 [7]: > 20 µM | IC50 [8]: > 20 µM | Activity [9]: inactive | Activity [10]: inactive | CC50 [11]: > 44 µM | CC50 [12]: > 44 µM | IC50 [13]: > 20 µM | IC50 [14]: > 20 µM | IC50 [15]: > 100 µM | IC50 [16]: > 20 µM | Activity [17]: inactive | Activity [18]: inactive | Activity [19]: inactive | IC50 [20]: > 20 µM | Activity [21]: inactive | IC50 [22]: > 20 µM | EC50 [23]: > 44 µM | Activity [24]: inactive | Activity [25]: inactive | IC50 [26]: > 20 µM | Activity [27]: inactive | Activity [28]: inactive
